Assay results taken from ChEMBL document CHEMBL1123290, “Synthesis, antimalarial activity, and quantitative structure-activity relationships of tebuquine and a series of related 5-[(7-chloro-4-quinolinyl)amino]-3-[(alkylamino)methyl] [1,1'-biphenyl]-2-ols and N omega-oxides” (1986).

Columns and labels:
Format in all cases: functional
Plasmodium berghei [1] = test: Antimalarial activity in primary screen
Mus musculus [2] = test: Compound was evaluated for parenteral antimalarial activity against Plasmodium berghei in mice (Mus musculus) after single dose (40 mg/kg subcutaneous); no of mice (Mus musculus) surviving at 60 days post infection, 3 cured
Summary of the method: (§1)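 Mice were infected with a normal drug-sensitive Plasmodium berghei strain. At 72 h postinfection each received one subcutaneous dose of compound dissolved or suspended in peanut oil, in five-mouse groups per dose. The read-out was the number of mice alive at 60 days postinfection, which were scored as cured.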

Plasmodium berghei [3] = test: Change in mean survival time for control (average 6.2 days) versus treated mice (Mus musculus) 72 hrs after 20 mg/kg subcutaneous dose
Plasmodium berghei [4] = test: Change in mean survival time for control (average 6.2 days) versus treated mice (Mus musculus) 72 hrs after 320 mg/kg subcutaneous dose
Plasmodium berghei [5] = test: Change in mean survival time for control (average 6.2 days) versus treated mice (Mus musculus) 72 hrs after 160 mg/kg subcutaneous dose
Plasmodium berghei [6] = test: Antimalarial activity as 60-day survivors in Plasmodium berghei infected mice (Mus musculus) after single 160mg/kg subcutaneous dose 72 hr post infection; summary of the method: as §1
Plasmodium berghei [7] = test: Difference in mean survival time in mice (Mus musculus) (control = 6.2 days) after single 40mg/kg subcutaneous dose 72hr post infection
Plasmodium berghei [8] = test: Change in mean survival time for control (average 6.2 days) versus treated mice (Mus musculus) 72 hrs after 640 mg/kg subcutaneous dose
Plasmodium berghei [9] = test: Change in mean survival time for control (average 6.2 days) versus treated mice (Mus musculus) 72 hrs after 10 mg/kg subcutaneous dose
Plasmodium berghei [10] = test: Change in mean survival time for control (average 6.2 days) versus treated mice (Mus musculus) 72 hrs after 5 mg/kg subcutaneous dose
Plasmodium berghei [11] = test: Antimalarial activity as 60-day survivors in infected mice (Mus musculus) after single 320mg/kg subcutaneous dose 72 hr post infection; summary of the method: as §1
Plasmodium berghei [12] = test: (§2) Change in mean survival time for control (average 6.2 days) versus treated mice (Mus musculus) 72 hrs after […] subcutaneous dose
Mus musculus [13] = test: Antimalarial activity, administered as a single subcutaneous dose of 640 mg/kg, 72 hrs post infection measured as number of mice (Mus musculus) surviving at 60 days post infection; summary of the method: as §1
Plasmodium berghei [14] = test: Change in mean survival time for control (average 6.2 days) versus treated mice (Mus musculus) 72 hrs after […] subcutaneous dose
Plasmodium berghei [15] = test: Change in mean survival time for control (average of 6.2 days) versus treated mice (Mus musculus) 72 hrs after 80 mg/kg subcutaneous dose
Mus musculus [16] = test: Antimalarial activity of compound administered as a single subcutaneous dose of 10mg/kg, 72 hrs post infection measured as number of mice (Mus musculus) surviving at 60 days post infection; summary of the method: as §1
Mus musculus [17] = test: Antimalarial activity, administered as a single subcutaneous dose of 80 mg/kg, 72 hrs post infection measured as number of mice (Mus musculus) surviving at 60 days post infection; summary of the method: as §1
Plasmodium berghei [18] = test: Change in mean survival time for control (average 6.2 days) versus treated mice (Mus musculus) after 160 mg/kg subcutaneous dose
Plasmodium berghei [19] = test: Change in mean survival time of Plasmodium berghei infected mice (Mus musculus) after […] subcutaneous dose
Plasmodium berghei [20] = test: Change in mean survival time of Plasmodium berghei infected mice (Mus musculus) after 5 mg/kg subcutaneous dose
Plasmodium berghei [21] = test: Change in mean survival time in control (average 6.2 days) versus treated mice (Mus musculus) after 80 mg/kg subcutaneous dose
Plasmodium berghei [22] = test: Change in mean survival time for control (average 6.2 days) versus treated mice (Mus musculus) after 20 mg/kg subcutaneous dose
Plasmodium berghei [23] = test: Change in mean survival time for control (average 6.2 days) versus treated mice (Mus musculus) after 320 mg/kg subcutaneous dose
Plasmodium berghei [24] = test: Difference in mean survival time of Plasmodium berghei infected mice (Mus musculus) after 10 mg/kg subcutaneous dose
Mus musculus [25] = test: Delta MST, difference in mean survival time of the control mice (an average of 6.2 days) from the mean survival time of the treated mice after a single dose of (mg/kg sc) 1.25
Plasmodium berghei [26] = test: Change in mean survival time for control (average 6.2 days) versus treated mice (Mus musculus) after 40 mg/kg subcutaneous dose
Plasmodium berghei [27] = test: Antimalarial activity as 60-day survivors in infected mice (Mus musculus) after single 20 mg/kg subcutaneous dose 72hr post infection; summary of the method: as §1
Mus musculus [28] = test: Antimalarial activity, administered as a single subcutaneous dose of 40 mg/kg, 72 hrs post infection measured as number of mice (Mus musculus) surviving at 60 days post infection; summary of the method: as §1
Plasmodium berghei [29] = test: Change in mean survival time of Plasmodium berghei infected mice (Mus musculus) on 1.25 mg/kg subcutaneous dose
Mus musculus [30] = test: Delta MST, difference in mean survival time of the control mice (an average of 6.2 days) from the mean survival time of the treated mice after a single sc dose of 160 mg/kg, 72-h postinfection; conditions: route subcutaneous
Mus musculus [31] = test: Antimalarial activity of compound administered as a single subcutaneous dose of 20 mg/kg, 72 hrs post infection measured as number of mice (Mus musculus) surviving at 60 days post infection; summary of the method: as §1
Mus musculus [32] = test: Antimalarial activity of compound administered as a single subcutaneous dose of 320 mg/kg, 72 hrs post infection measured as number of mice (Mus musculus) surviving at 60 days post infection; summary of the method: as §1
Mus musculus [33] = test: Antimalarial activity of compound administered as a single subcutaneous dose of 40 mg/kg, 72-h postinfection measured as number of mice (Mus musculus) surviving at 60 days postinfection; summary of the method: as §1
Mus musculus [34] = test: Antimalarial activity of compound administered as a single subcutaneous dose of 80mg/kg, 72-h postinfection measured as number of mice (Mus musculus) surviving at 60 days postinfection; summary of the method: as §1
Mus musculus [35] = test: Antimalarial activity of compound administered as a single subcutaneous dose of 160mg/kg, 72-h postinfection measured as number of mice (Mus musculus) surviving at 60 days postinfection; summary of the method: as §1
Mus musculus [36] = test: Compound was evaluated for parenteral antimalarial activity against Plasmodium berghei in mice (Mus musculus) after single dose (1.25 mg/kg subcutaneously)
Plasmodium berghei [37] = test: as §2; remark: listed apart in the source
Mus musculus [38] = test: Compound was evaluated for parenteral antimalarial activity against Plasmodium berghei in mice (Mus musculus) after single dose (mg/kg subcutaneously) 40
Mus musculus [39] = test: Compound was evaluated for parenteral antimalarial activity against Plasmodium berghei in mice (Mus musculus) after single dose (80 mg/kg subcutaneously)
Mus musculus [40] = test: Compound was evaluated for parenteral antimalarial activity against Plasmodium berghei in mice (Mus musculus) after single dose (mg/kg subcutaneously) 20
Mus musculus [41] = test: Antimalarial activity of compound administered as a single subcutaneous dose of 5mg/kg, 72-h postinfection measured as number of mice (Mus musculus) surviving at 60 days postinfection; summary of the method: as §1

| SMILES | ED30 (Plasmodium berghei [1]) | Delta MST (Plasmodium berghei [3]) | Delta MST (Plasmodium berghei [4]) | Delta MST (Plasmodium berghei [5]) | No. of mice cured (Plasmodium berghei [6]) | Delta MST (Plasmodium berghei [7]) | Delta MST (Plasmodium berghei [8]) | Delta MST (Plasmodium berghei [9]) | Delta MST (Plasmodium berghei [10]) | No. of mice cured (Plasmodium berghei [11]) | Delta MST (Plasmodium berghei [12]) | No. of mice cured (Mus musculus [13]) | Delta MST (Plasmodium berghei [14]) | No. of mice cured (Mus musculus [17]) | Delta MST (Plasmodium berghei [18]) | Delta MST (Plasmodium berghei [19]) | Delta MST (Plasmodium berghei [20]) | Delta MST (Plasmodium berghei [21]) | Delta MST (Plasmodium berghei [22]) | Delta MST (Plasmodium berghei [23]) | further results |
| --- | --- | --- | --- | --- | --- | --- | --- | --- | --- | --- | --- | --- | --- | --- | --- | --- | --- | --- | --- | --- | --- |
| CCN(CC)Cc1cc(Nc2ccnc3cc(Cl)ccc23)cc(-c2cccc(C(F)(F)F)c2)c1O | 16.3 mg/kg | 23.7 days | 21.9 days | 21.9 days | 4 | 31.4 days | 17.9 days | 15.2 days | 13.5 days | 3 | 0.5 days | 3 | 9.7 days | 2 | – | – | – | – | – | – | No. of mice cured (Mus musculus [2]): 3; Delta MST (Plasmodium berghei [15]): 28.2 days; No. of mice cured (Mus musculus [16]): 1 |
| CCC(C)NCc1cc(Nc2cc[n+]([O-])c3cc(Cl)ccc23)cc(-c2ccc(Cl)cc2)c1O (stereo unspecified) | – | – | – | – | 4 | – | – | – | – | 3 | – | 3 | – | 3 | 14.6 days | 1.6 days | 3.6 days | 23.6 days | 22.6 days | 17.1 days | Delta MST (Plasmodium berghei [24]): 7.2 days; Delta MST (Mus musculus [25]): 0; Delta MST (Plasmodium berghei [26]): 21.3 days; No. of mice cured (Plasmodium berghei [27]): 3; No. of mice cured (Mus musculus [28]): 2; Delta MST (Plasmodium berghei [29]): 0 days |
| CCN(CC)Cc1cc(Nc2ccnc3cc(Cl)ccc23)cc(-c2cccc(Cl)c2)c1O | 17.3 mg/kg | 22.4 days | – | – | 4 | 29.4 days | 21.9 days | 15.5 days | 3.9 days | 5 | 0.3 days | 4 | 1.3 days | 2 | – | – | – | – | – | – | No. of mice cured (Plasmodium berghei [27]): 1; Delta MST (Mus musculus [30]): 31.9 days; No. of mice cured (Mus musculus [28]): 3 |
| CC(C)(C)NCc1cc(Nc2ccnc3cc(Cl)ccc23)cc(-c2ccccc2)c1O | – | 14.8 days | 12.3 days | 12.8 days | – | 20.2 days | 13 days | 29.5 days | 13.7 days | – | 0.3 days | 1 | 5.3 days | – | – | – | – | – | – | – | No. of mice cured (Mus musculus [31]): 1; No. of mice cured (Mus musculus [32]): 1; No. of mice cured (Mus musculus [33]): 2; No. of mice cured (Mus musculus [34]): 1; No. of mice cured (Mus musculus [35]): 1; Delta MST (Plasmodium berghei [15]): 27.3 days |
| CCN(CC)Cc1cc(Nc2cc[n+]([O-])c3cc(Cl)ccc23)cc(-c2cccc(C(F)(F)F)c2)c1O | 113 mg/kg | – | – | – | – | – | – | – | – | 1 | – | 4 | – | – | 21.1 days | -0.1 days | 0.3 days | 11.7 days | 5.9 days | 24.9 days | Delta MST (Mus musculus [36]): 0.3; Delta MST (Plasmodium berghei [37]): 27.9 days; Delta MST (Plasmodium berghei [24]): 1.1 days; Delta MST (Plasmodium berghei [26]): 8.5 days; Delta MST (Plasmodium berghei [29]): 0.3 days |
| CCN(CC)Cc1cc(Nc2cc[n+]([O-])c3cc(Cl)ccc23)cc(CN(CC)CC)c1O | – | – | – | – | 1 | – | – | – | – | 3 | – | 3 | – | – | – | – | – | – | – | – | Delta MST (Mus musculus [38]): 6.9 days; Delta MST (Mus musculus [39]): 8.5 days; Delta MST (Mus musculus [40]): 3.9 days |
| CC(C)(C)NCc1cc(Nc2cc[n+]([O-])c3cc(Cl)ccc23)cc(-c2ccc(Cl)cc2)c1O | – | – | – | – | 3 | – | – | – | – | 4 | – | 4 | – | 2 | 13.4 days | 0.2 days | 11.4 days | 20.6 days | 28.9 days | 13.9 days | Delta MST (Plasmodium berghei [37]): 13.9 days; Delta MST (Plasmodium berghei [24]): 26.3 days; Delta MST (Mus musculus [25]): 0; Delta MST (Plasmodium berghei [26]): 24.9 days; No. of mice cured (Mus musculus [41]): 1; No. of mice cured (Plasmodium berghei [27]): 4; No. of mice cured (Mus musculus [16]): 1; No. of mice cured (Mus musculus [28]): 4; Delta MST (Plasmodium berghei [29]): 0 days |
| CC(C)CNCc1cc(Nc2ccnc3cc(Cl)ccc23)cc(-c2ccc(Cl)cc2)c1O | – | 19.6 days | 11.3 days | 4.9 days | – | – | 13.4 days | 14.8 days | 5.2 days | – | 0.8 days | – | 2 days | – | – | – | – | – | – | – | No. of mice cured (Mus musculus [31]): 2; No. of mice cured (Mus musculus [32]): 2; No. of mice cured (Mus musculus [33]): 5; No. of mice cured (Mus musculus [34]): 5; No. of mice cured (Mus musculus [35]): 2 |
